# Only some compounds are listed: those with a hit (about 3.5% of all), similar ones and a draw of the others.
# MrgX1 agonist = agonists of human MrgX1 receptor, primary screen, HEK293 cells, Fluo-4 calcium flux | Mas-related G-protein coupled receptor member X1 (Homo sapiens), Q96LB2 | 0.44% of 310,000 active | B-score at 10 µM | Fluo-4 calcium fluorescence, agonist mode; active compounds read high;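 active means calcium response B-score plate-corrected fluorescence ratio at least 3 library SD, with starting fluorescence B-score inside 5 SD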
# Target sequence (Q96LB2 whole entry, looked up): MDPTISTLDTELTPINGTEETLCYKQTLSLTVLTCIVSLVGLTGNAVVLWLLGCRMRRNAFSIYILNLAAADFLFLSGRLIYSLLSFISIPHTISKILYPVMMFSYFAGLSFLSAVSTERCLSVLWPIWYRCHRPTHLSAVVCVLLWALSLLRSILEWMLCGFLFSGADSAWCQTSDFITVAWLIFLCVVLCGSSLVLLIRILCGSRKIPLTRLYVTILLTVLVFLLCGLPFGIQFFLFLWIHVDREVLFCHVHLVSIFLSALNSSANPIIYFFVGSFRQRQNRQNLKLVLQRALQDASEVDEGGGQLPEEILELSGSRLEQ
#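 Test system: HEK293 cells stably expressing human MrgX1 receptor; amount: 15,000 cells per well; doses: compound delivered in addition one of three; times: overnight plating before 1 h dye loading; detection: Fluo-4 NW calcium-flux fluorescence, kinetic read; read-out basis: B-scored fluorescence response ratio; controls: positive and negative controls per plate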
# RGS4 pot = RGS4 potentiators or activators, primary screen, cell-based, HEK293 M3R inducible RGS4, calcium flux; carbachol calcium flux Fluo4; active compounds read low; B-score at 10 µM; 0.92% of 310,000 active; AID 463111, 2010;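 active means B-score of the integrated calcium signal more than 4 SD below the library mean, with starting fluorescence not abnormally high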;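 further: negative B-score means reduced calcium response which marks RGS4 activation or potentiation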
#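 Also added: carbachol at ECmax as muscarinic agonist stimulus; Assay system: HEK293 cells with stable M3R and inducible RGS4; Timing: overnight RGS4 induction, 30 min dye load 37 °C, 20 min compound RT; Measured by: Fluo4-AM (2 µM) calcium-flux fluorescence, kinetic read.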
# MrgX1 antagonist = antagonists of human MrgX1 receptor, primary screen, HEK293 cells, Fluo-4 calcium flux. AID 588676, 2011. BAM8-22 antagonism; active compounds read low. B-score at 10 µM. Mas-related G-protein coupled receptor member X1 (Homo sapiens), Q96LB2. 1.3% of 310,000 active;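 active means calcium-response B-score plate-corrected more than 3 library SD below zero, starting fluorescence within 5 deviations, no agonist response on first addition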;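 further: peak minus trough fluorescence over baseline after final BAM8-22 challenge near maximal dose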
# MrgX1 PAM = positive allosteric modulators of MrgX1, primary screen, HEK293 cells, Fluo-4 calcium flux; 0.63% of 310,000 active; FDSS; active compounds read high; Mas-related G-protein coupled receptor member X1 (Homo sapiens), Q96LB2; B-score at 10 µM; AID 588675, 2011;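 active means plate-corrected calcium response at least 3 library SD above typical, normal starting fluorescence, not activating the receptor alone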;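 further: compound read alongside a low EC10 to EC30 dose of BAM8-22 agonist; peak minus trough fluorescence over baseline measured at the second addition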
# RGS4 block = RGS4 inhibitors, primary screen, cell-based, HEK293 M3R inducible RGS4, calcium flux; Regulator of G-protein signaling 4 (Homo sapiens), P49798; Fluo-4 calcium flux; active compounds read high; triggered by carbachol at its EC20; B-score at 10 µM; 0.45% of 310,000 active; AID 463165, 2010;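 active means B-score, a plate-corrected calcium signal, over three deviations above library mean, with baseline fluorescence within five deviations of library mean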;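 further: RGS4 expression induced by doxycycline in cells with stable M3 receptor; B-score is computed from the integrated fluorescence ratio over baseline after carbachol; higher B-score means a larger calcium signal and so more RGS4 inhibition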
# Target sequence (P49798 whole entry, looked up): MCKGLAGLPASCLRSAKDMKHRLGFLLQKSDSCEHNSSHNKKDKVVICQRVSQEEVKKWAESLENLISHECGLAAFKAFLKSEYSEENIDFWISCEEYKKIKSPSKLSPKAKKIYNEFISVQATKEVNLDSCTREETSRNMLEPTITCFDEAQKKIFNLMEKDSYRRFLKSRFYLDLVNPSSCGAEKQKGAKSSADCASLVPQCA
# MrgX1 ant reconf = MrgX1 receptor antagonists, duplicate retest, confirmation, HEK293 cells, Fluo-4 calcium flux | shares compounds with MrgX1 antagonist | BAM8-22 calcium flux; active compounds read low | remaining BAM8-22 calcium response % of control (active compounds read low), % at 10 µM | 19% of 2,300 active;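 active means remaining agonist calcium response no higher than 100% minus 3 SD of agonist-only control wells, with starting fluorescence near control levels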;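 further: agonist BAM8-22 given at a near maximal EC90 to ECmax level; peak minus minimum fluorescence divided by baseline after agonist addition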
# HEK293 Ca flux = nonspecific calcium signal in parental HEK293, confirmation, counter-screen for MrgX1 antagonist project, parental HEK293 cells, Fluo-4 calcium flux | Fluo-4 calcium fluorescence, FDSS | fluorescence ratio F(max-min)/F0 at 10 µM | shares compounds with MrgX1 antagonist | 2% of 4,000 active | AID 624111, 2012;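 active means duplicate-averaged calcium fluorescence ratio at least three times the standard deviation of buffer wells, a nonspecific response in parental cells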
# HEK293 Ca counter = calcium response in parental HEK293 cells, primary screen, counter-screen for MrgX1 allosteric activator project, cell-based, Fluo-4 calcium flux, duplicate; shares compounds with MrgX1 antagonist; Fluo-4 fluorescence ratio; active compounds read high; fluorescence ratio F(max-min)/F0 at 10 µM; 0.4% of 4,000 active; AID 624114, 2012;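 active means calcium fluorescence ratio, averaged over duplicates, at least 3 SD of the buffer-well ratio, meaning a nonspecific response in receptor-free cells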;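 further: untransfected parental HEK293 lacking MrgX1 used as counterscreen for MrgX1 allosteric activators; fluorescence change taken during the second addition on a kinetic imager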
# HEK293 Ca cntr2 = calcium response in parental HEK293 cells, primary screen, counter-screen for MrgX1 agonist project, cell-based, Fluo-4 calcium flux, duplicate, agonist mode; shares compounds with MrgX1 antagonist; Fluo-4 calcium fluorescence (FDSS); active compounds read high; fluorescence ratio F(max-min)/F0 at 10 µM; 8.7% of 4,000 active;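 active means calcium fluorescence ratio at least three times the spread of buffer wells, meaning a non-specific response in parental cells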
# Hits are given with their value; i = inactive; nt = no result given.
SMILES,MrgX1 agonist,RGS4 pot,MrgX1 antagonist,MrgX1 PAM,RGS4 block,MrgX1 ant reconf,HEK293 Ca flux,HEK293 Ca counter,HEK293 Ca cntr2
c1ccc(Cn2nnc3c(N4CCCC4)ncnc32)cc1,i,i,i,i,i,nt,nt,nt,nt
O=C1CSC(c2ccc(Cl)cc2)N1c1cccnc1 (configuration not stated),i,i,i,i,i,nt,nt,nt,nt
Cc1ccccc1NS(=O)(=O)c1ccc(C(=O)N2CCCC2)cc1,i,i,i,i,i,nt,nt,nt,nt
Cc1ccc(NC(=O)C2CCN(S(=O)(=O)c3ccc4c(c3)NC(=O)C(C)S4)CC2)cc1Cl (configuration not stated),i,i,-4.6,i,i,86%,i,i,i
Cn1c(SCC(=O)O)nnc1-c1ccc(NC(=O)c2ccc(Cl)c(Cl)c2)cc1,i,i,i,i,i,nt,nt,nt,nt
CC(=O)c1ccc(NC(=S)NC(C)c2ccc(Cl)cc2Cl)cc1 (configuration not stated),i,i,-10,i,i,i,i,i,i
Cc1ccc(-c2cc(C(=O)NC3=NCCS3)c3ccccc3n2)cc1C,i,i,-4.9,i,i,i,i,i,i
COC(=O)c1c(C)oc(C)c(C(=O)OC)c1=O,i,i,-6.99,i,i,i,i,i,i
CC1(C)N=C(SCC(=O)Nc2ccc(Cl)cc2Cl)C(c2ccccc2)=N1,i,i,-7,i,i,80%,i,i,i
COC(=O)c1cc(Sc2cccc(Cl)c2Cl)ccn1,i,i,i,i,i,nt,nt,nt,nt
COC(=O)c1c[nH]c(=O)c2ccccc12,i,i,-5.73,i,i,i,i,i,i
COC(=O)C1=C(C)NC(=O)CC1c1ccc(F)c(Br)c1 (configuration not stated),i,i,-4.6,i,i,i,i,i,i
CCC1Oc2ccccc2N(CC(=O)NC2CC2)C1=O (configuration not stated),i,i,i,i,i,nt,nt,nt,nt
CCc1ccc(C2CC(c3ccccc3Cl)Nc3nc(N)nn32)cc1 (configuration not stated),i,i,-5.07,i,i,i,i,i,i
CC1=C(C(=O)c2ccccc2)C(c2ccc(N3CCOCC3)cc2)NC(=O)N1 (configuration not stated),i,i,-8.1,i,i,73%,i,i,i
CC(C)CCc1noc(CN2CCN(c3ccc(Cl)cn3)CC2)n1,i,i,i,i,i,nt,nt,nt,nt
O=C(c1nc2ccccc2s1)N1CCSCC1,i,i,-10,i,i,i,i,i,i
Cn1c(=O)c(=O)n(C)c2cc(S(=O)(=O)NCCOc3ccccc3)ccc21,i,i,i,i,i,nt,nt,nt,nt
CCCC(=O)Nc1cc(OC)c(NC(=O)NC2CCCCC2)cc1OC,i,i,-4.58,i,i,i,i,i,i
Cc1cc(NC(=O)C(C)SCC(=O)Nc2ccccc2N2CCCC2)no1 (configuration not stated),i,i,-11,i,i,76%,i,i,i
CCN(CC(=O)Nc1ccc(NC(C)=O)cc1)C(=O)c1ccc2ccccc2c1,i,i,-5.1,i,i,i,i,i,i
CC(C)(C)C1COc2ccccc2N1C(=O)c1cccc(Cl)c1 (configuration not stated),i,i,i,i,i,nt,nt,nt,nt
COc1cc(C(=O)O)ccc1OCc1ccncc1,i,i,i,i,i,nt,nt,nt,nt
CCn1cc([N+](=O)[O-])c(C(=O)Nc2nc(-c3ccc(C)cc3)c(C)s2)n1,i,i,-9.97,i,i,i,i,i,i
O=C(Nc1cc(Cl)ccc1N1CCOCC1)C1=COCCO1,i,i,i,i,i,nt,nt,nt,nt
SMILES,MrgX1 agonist,RGS4 pot,MrgX1 antagonist,MrgX1 PAM,RGS4 block,MrgX1 ant reconf,HEK293 Ca flux,HEK293 Ca counter,HEK293 Ca cntr2
CC(=O)N1CCc2cc(Br)cc(S(=O)(=O)NCCCN3CCC(C)CC3)c21,i,nt,i,i,nt,nt,nt,nt,nt
COc1ccc(C2CC(c3c(-c4ccccc4)c4cc(Cl)ccc4[nH]c3=O)=NN2S(C)(=O)=O)cc1 (configuration not stated),i,i,i,i,i,nt,nt,nt,nt
O=C1CC(C(=O)O)C2(CCCC2)O1 (configuration not stated),i,i,-5.2,i,i,i,i,i,i
COc1ccc(S(=O)(=O)N2CCOCC2)cc1NC(=O)CSc1n[nH]c(C(C)C)n1,i,i,i,i,i,nt,nt,nt,nt
O=C(COc1ccc(S(=O)(=O)N2CCCC2)cc1)NCc1cccnc1,i,i,i,i,i,nt,nt,nt,nt
Cc1ccccc1Nc1cc2ccccc2c(=O)[nH]1,i,i,i,i,i,nt,nt,nt,nt
Cc1cccn2c(=O)nc(SCC(=O)NCc3ccc(F)cc3)nc12,i,i,i,i,i,nt,nt,nt,nt
Cc1cc2c(=O)oc(-c3ccccc3Br)nc2s1,nt,i,nt,nt,i,nt,nt,nt,nt
CCN(CC)Cc1nc2c(c(=O)[nH]1)C1(CCCCC1)Cc1ccccc1-2,i,i,i,i,i,nt,nt,nt,nt
Cc1ccc(OCC(=O)N[C@@H](C)c2nnc3ccccn23)cc1C,i,i,i,i,i,nt,nt,nt,nt
Cn1cnnc1SCC(=O)Nc1ncc(C(F)(F)F)cc1Cl,i,i,i,i,i,nt,nt,nt,nt
O=C1/C(=C/c2ccco2)Cc2ccccc21,i,i,i,i,i,nt,nt,nt,nt
COc1cnc(-c2ccccn2)nc1Oc1ccccc1Cl,i,i,i,i,i,nt,nt,nt,nt
Cc1ccc(CN2CCCNC2=O)cc1,i,i,-4.88,i,i,i,i,i,i
CCOc1cccc(-c2c(C(=O)N/N=C(\C)c3ccncc3)nnn2-c2nonc2N)c1,i,i,i,i,i,nt,nt,nt,nt
O=C1c2ccncc2C(=O)N1CO,i,i,-4.96,i,i,85.1%,i,i,i
COc1cccc(C(=O)COc2ccc3c(C)cc(=O)oc3c2)c1,i,i,-5.1,i,i,83.4%,i,i,i

# Screening data (PubChem BioAssay)
